Legend:
[1] = molecular target: T1, 5-hydroxytryptamine receptor 6 (Homo sapiens, UniProt P50406); assay: Displacement of [3H]LSD from cloned human 5HT6 expressed in HeLa cells; format: cell-based
Procedure, shortened: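 Radioligand binding used [3H]-LSD on human-cloned 5-HT6 receptors stably transfected in HeLa cells. Ki values were determined in triplicate.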

[2] = molecular target: T1, 5-hydroxytryptamine receptor 6; assay: Agonist activity at human 5HT6 expressed in HeLa cells assessed as intracellular cAMP level by radioimmunoassay; format: functional, cell-based
[3] = molecular target: T1, 5-hydroxytryptamine receptor 6; assay: Antagonist activity at human 5HT6 expressed in HeLa cells assessed as intracellular cAMP level by radioimmunoassay; format: functional, cell-based
Procedure, shortened: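 Stably transfected h5-HT6 HeLa cells were washed in Krebs buffer and preincubated 5 min at 37 °C in Krebs with 500 μM IBMX. Test compound was then added at 0.1–10000 nM for 10 min at 37 °C. The reaction was stopped with 0.5 M perchloric acid, and intracellular cAMP was measured by scintillation proximity RIA. IC50 and Imax were determined in triplicate.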

T1 sequence (P50406 whole entry): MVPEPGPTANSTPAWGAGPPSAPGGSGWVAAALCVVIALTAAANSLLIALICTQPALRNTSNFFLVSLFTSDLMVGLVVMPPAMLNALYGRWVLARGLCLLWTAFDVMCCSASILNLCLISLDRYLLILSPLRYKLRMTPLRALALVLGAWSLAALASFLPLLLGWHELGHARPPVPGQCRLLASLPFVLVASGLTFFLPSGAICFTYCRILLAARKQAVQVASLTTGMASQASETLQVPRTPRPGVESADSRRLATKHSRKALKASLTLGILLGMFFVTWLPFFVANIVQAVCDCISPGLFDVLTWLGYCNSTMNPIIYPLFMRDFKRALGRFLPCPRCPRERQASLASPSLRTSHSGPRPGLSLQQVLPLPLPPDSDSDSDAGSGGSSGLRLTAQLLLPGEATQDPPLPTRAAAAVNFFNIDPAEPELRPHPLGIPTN

Structure (SMILES) | Ki [1] [nM] | EC50 [2] [nM] | %max [3] [%] | IC50 [3] [nM] | Imax [3] [%]
O=S(=O)(c1ccc(C(F)(F)F)cc1)c1cn(C2CCCNC2)c2ncccc12 (configuration not stated) | 12 | 414 | – | – | –
O=S(=O)(c1cccc(Br)c1)c1cn(C2CCNC2)c2ncccc12 (configuration not stated) | 1.3 | 35 | – | – | –
O=S(=O)(c1ccc(Cl)cc1)c1cn(C2CCNC2)c2ncccc12 (configuration not stated) | 5.5 | – | 94 | 340 | –
CN1CCCC(n2cc(S(=O)(=O)c3c(Cl)nc4sccn34)c3cccnc32)C1 (configuration not stated) | 2 | 25 | – | – | –
CCN1CCC(n2cc(S(=O)(=O)c3cccc(Cl)c3)c3cccnc32)C1 (configuration not stated) | 3.3 | – | 93 | 120 | –
O=S(=O)(c1ccccc1F)c1cn(C2CCNC2)c2ncccc12 (configuration not stated) | 2 | – | 100 | 50 | –
CN1CCCC(n2cc(S(=O)(=O)c3cccc(C(F)(F)F)c3)c3cccnc32)C1 (configuration not stated) | 2.1 | 49 | – | – | –
CCN1CCCC(n2cc(S(=O)(=O)c3ccc(Cl)cc3)c3cccnc32)C1 (configuration not stated) | 33.5 | – | – | 70 | 71
O=S(=O)(c1cccc(Cl)c1)c1cn(C2CCCNC2)c2ncccc12 (configuration not stated) | 1.3 | 30 | – | – | –
CN1CCC(n2cc(S(=O)(=O)c3cccc(Cl)c3)c3cccnc32)C1 (configuration not stated) | 1.5 | – | 85 | 142 | –
O=S(=O)(c1ccc(Br)cc1)c1cn(C2CCNC2)c2ncccc12 (configuration not stated) | 4.3 | – | 96 | 135 | –
O=S(=O)(c1cccc(Cl)c1)c1cn(C2CCNC2)c2ncccc12 (configuration not stated) | 1.5 | 1680 | – | – | –
CCN1CCCC(n2cc(S(=O)(=O)c3c(Cl)nc4sccn34)c3cccnc32)C1 (configuration not stated) | 0.7 | 34 | – | – | –
O=S(=O)(c1cccc(C(F)(F)F)c1)c1cn(C2CCCNC2)c2ncccc12 (configuration not stated) | 4.6 | 273 | – | – | –
O=S(=O)(c1ccccc1Cl)c1cn(C2CCCNC2)c2ncccc12 (configuration not stated) | 3.7 | 50 | – | – | –
CCN1CCCC(n2cc(S(=O)(=O)c3ccc(Cl)s3)c3cccnc32)C1 (configuration not stated) | 3.2 | 50 | – | – | –
CN1CCC(n2cc(S(=O)(=O)c3ccc(F)cc3)c3cccnc32)C1 (configuration not stated) | 5 | – | 85 | 213 | –
O=S(=O)(c1cccc(Br)c1)c1cn(C2CCCNC2)c2ncccc12 (configuration not stated) | 3.8 | 72 | – | – | –
CN1CCCC(n2cc(S(=O)(=O)c3cccc(F)c3)c3cccnc32)C1 (configuration not stated) | 4.7 | 306 | – | – | –
CN1CCCC(n2cc(S(=O)(=O)c3ccc(Cl)s3)c3cccnc32)C1 (configuration not stated) | 1.9 | 71 | – | – | –
O=S(=O)(c1cc(Cl)cc(Cl)c1)c1cn(C2CCCNC2)c2ncccc12 (configuration not stated) | 6.1 | 297 | – | – | –
CC(C)N1CCCC(n2cc(S(=O)(=O)c3ccc(Cl)cc3)c3cccnc32)C1 (configuration not stated) | 11.1 | – | – | 338 | 74
O=S(=O)(c1ccc(Cl)s1)c1cn(C2CCCNC2)c2ncccc12 (configuration not stated) | 1.2 | 98 | – | – | –
CN1CCCC(n2cc(S(=O)(=O)c3cc(Cl)cc(Cl)c3)c3cccnc32)C1 (configuration not stated) | 3.9 | 38.7 | – | – | –
CC(C)N1CCCC(n2cc(S(=O)(=O)c3c(Cl)nc4sccn34)c3cccnc32)C1 (configuration not stated) | 1.7 | – | – | 8 | –

Structure (SMILES) | Ki [1] [nM] | EC50 [2] [nM] | %max [3] [%] | IC50 [3] [nM] | Imax [3] [%]
O=S(=O)(c1ccccc1)c1cn(C2CCCNC2)c2ncccc12 (configuration not stated) | 4.9 | 47 | – | – | –
O=S(=O)(c1cn(C2CCNC2)c2ncccc12)c1c(Cl)nc2sccn12 (configuration not stated) | – | 80 | – | – | –
CC(C)N1CCCC(n2cc(S(=O)(=O)c3cccc(F)c3)c3cccnc32)C1 (configuration not stated) | 3.4 | 172 | – | – | –
CN1CCC(n2cc(S(=O)(=O)c3ccc(Cl)cc3)c3cccnc32)C1 (configuration not stated) | 4.2 | – | 98 | 95 | –
O=S(=O)(c1ccc(Cl)cc1)c1cn(C2CCCNC2)c2ncccc12 (configuration not stated) | 7.6 | – | – | 682 | 76
CC(C)N1CCCC(n2cc(S(=O)(=O)c3cccc(Br)c3)c3cccnc32)C1 (configuration not stated) | 9.4 | – | – | 492 | 77
CN1CCC(n2cc(S(=O)(=O)c3ccccc3F)c3cccnc32)C1 (configuration not stated) | 5.6 | – | 69 | 186 | –
CN1CCC(n2cc(S(=O)(=O)c3cccc(Br)c3)c3cccnc32)C1 (configuration not stated) | 0.9 | – | 98 | 23 | –
CN1CCC(n2cc(S(=O)(=O)c3c(Cl)nc4sccn34)c3cccnc32)C1 (configuration not stated) | 0.8 | – | – | 26 | –
O=S(=O)(c1cccc(F)c1)c1cn(C2CCCNC2)c2ncccc12 (configuration not stated) | 2.4 | 67 | – | – | –
O=S(=O)(c1ccc(F)cc1)c1cn(C2CCNC2)c2ncccc12 (configuration not stated) | 8.5 | 1650 | – | – | –
CCN1CCC(n2cc(S(=O)(=O)c3ccccc3)c3cccnc32)C1 (configuration not stated) | 11 | – | 75 | 56 | –
CCN1CCC(n2cc(S(=O)(=O)c3cccc(F)c3)c3cccnc32)C1 (configuration not stated) | 8.3 | – | 89 | 132 | –
CN1CCCC(n2cc(S(=O)(=O)c3ccc(Cl)cc3)c3cccnc32)C1 (configuration not stated) | 11.5 | – | – | 28 | 63
CCN1CCCC(n2cc(S(=O)(=O)c3ccccc3)c3cccnc32)C1 (configuration not stated) | 3.6 | – | – | 26 | 58
O=S(=O)(c1cn(C2CCNC2)c2ncccc12)c1cccc2cccnc12 (configuration not stated) | 5.7 | – | 100 | 643 | –
O=S(=O)(c1cccc(C(F)(F)F)c1)c1cn(C2CCNC2)c2ncccc12 (configuration not stated) | 1.3 | 520 | – | – | –
O=S(=O)(c1cn(C2CCCNC2)c2ncccc12)c1c(Cl)nc2sccn12 (configuration not stated) | 0.7 | 66 | – | – | –
CCN1CCCC(n2cc(S(=O)(=O)c3cc(Cl)cc(Cl)c3)c3cccnc32)C1 (configuration not stated) | 13.5 | 67 | – | – | –
CN1CCC(n2cc(S(=O)(=O)c3ccccc3)c3cccnc32)C1 (configuration not stated) | 2.5 | 2030 | – | – | –
CN1CCC(n2cc(S(=O)(=O)c3ccccc3Cl)c3cccnc32)C1 (configuration not stated) | 2.2 | – | 91 | 91 | –
O=S(=O)(c1cccc(F)c1)c1cn(C2CCNC2)c2ncccc12 (configuration not stated) | 2.7 | 278 | – | – | –
O=S(=O)(c1ccccc1F)c1cn(C2CCCNC2)c2ncccc12 (configuration not stated) | 2 | – | – | 50 | 100
CCN1CCC(n2cc(S(=O)(=O)c3c(Cl)nc4sccn34)c3cccnc32)C1 (configuration not stated) | 1.4 | – | – | 10 | –
